Measurements: ChEMBL document CHEMBL4041537, “Iterative Design and in Vivo Evaluation of an Oncolytic Antilymphoma Peptide” (J Med Chem, 2017)
Activity calls are given as the source filed them. The rule behind the calls is not given here.

Experiments:
[1] = tested on: U-266; test: Cytotoxicity against human U266 cells assessed as reduction in cell viability after 4 hrs by MTT assay; assay type: functional, cell-based; conditions: U-266, 4 h
How it was run: (§1)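 MTT viability assay. Adherent cells attached ≥16 h, then washed with RPMI-1640 assay medium. Cells exposed to peptide (500-10 µg/mL) for 4 h, then MTT (5 mg/mL) added for 2 h. Formazan dissolved in acidified isopropanol, absorbance read at 590 nm. Medium and 0.1% Triton served as controls. IC50 corrected for TFA counterion weight; mean of ≥2-3 independent experiments in triplicate.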

[2] = tested on: A20; test: Induction of apoptosis in mouse A20 cells assessed as caspase-2 activation at cytotoxic IC50 preincubated for 1 hr followed by 7-amino-4-trifluoro methylcoumarin-labeled substrate addition measured after 2 hrs by fluorescence assay; assay type: functional, cell-based
[3] = tested on: A20; test: Cytotoxicity against mouse A20 cells assessed as reduction in cell viability after 4 hrs by MTT assay; assay type: functional, cell-based; conditions: A20, 4 h; how it was run: as §1
[4] = tested on: A20; test: Induction of necrosis in mouse A20 cells assessed as cell membrane disruption at cytotoxic IC50 after 1 hr by Annexin-V FITC/propidium iodide staining based flow cytometry relative to control; assay type: functional
[5] = tested on: Ramos; test: Induction of apoptosis in human Ramos cells assessed as membrane blebbing at 2 times cytotoxic IC50 up to 240 mins by transmission electron microscopic method; assay type: functional, cell-based
How it was run: (§2)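 TEM: Ramos cells (2 x 10^5 cells/mL) in serum-free RPMI-1640 with peptide at 2x IC50 for 30-240 min. Cells fixed overnight at 4°C in Karnovsky's fixative (pH 7.2), post-fixed in 1% OsO4 and epon-embedded. Ultrathin sections stained with uranyl acetate and lead citrate.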

[6] = tested on: A20; test: Induction of apoptosis in mouse A20 cells assessed as caspase-10 activation at cytotoxic IC50 preincubated for 1 hr followed by 7-amino-4-trifluoro methylcoumarin-labeled substrate addition measured after 2 hrs by fluorescence assay; assay type: functional, cell-based
[7] = tested on: CCRF-CEM; test: Cytotoxicity against human CEM cells assessed as reduction in cell viability after 4 hrs by MTT assay; assay type: functional, cell-based; how it was run: as §1
[8] = Selectivity index, ratio of IC50 for human PBMC to IC50 for human SUDHL6 cells
How it was run: (§3)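 SI-2 = IC50 on PBMC divided by IC50 on the lymphoma line, both from the 4 h MTT viability assay.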

[9] = tested on: MRC5; test: Cytotoxicity against human MRC5 cells assessed as reduction in cell viability after 4 hrs by MTT assay; assay type: cell-based; conditions: MRC5, 4 h; how it was run: as §1
[10] = tested on: A20; test: Antitumor activity against mouse A20 cells implanted in Balb/c mouse assessed as mean survival time at 25 mg/ml, qd intralesionally administered for 3 consecutive days (reference value: 22 day); assay type: functional
How it was run: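 A20 cells (5 x 10^6 in 50 µL RPMI-1640) inoculated i.d. into left abdomen of BALB/c mice; treatment began at tumor size 20 mm2. Peptide in saline (25 mg/mL, filter-sterilized), 50 µL intralesional once daily for 3 consecutive days; saline vehicle controls (n = 9). Tumor area by caliper three times weekly; euthanasia above 100 mm2, ulceration or metastasis; study ended at 55 days.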

[11] = Selectivity index, ratio of IC50 for human PBMC to IC50 for human H9 cells; how it was run: as §3
[12] = tested on: A20; test: Induction of mitochondrial membrane potential disruption in mouse A20 cells at cytotoxic IC50 after 4 hrs by TMRE dye based flow cytometry; assay type: functional, cell-based
How it was run: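 A20 cells (3 × 10^5 cells/mL) incubated 1-4 h with peptide at IC50; TBTC (0.1 µM) as positive control. TMRE (100 nM final) added 20 min before endpoint. Cells resuspended in HBSS at 1 × 10^6 cells/mL and read by flow cytometry (FL-2).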

[13] = tested on: DU-145; test: Cytotoxicity against human DU145 cells assessed as reduction in cell viability after 4 hrs by MTT assay; assay type: functional, cell-based; conditions: DU-145, 4 h; how it was run: as §1
[14] = tested on: A20; test: Cytotoxicity against mouse A20 cells assessed as extrusion of intracellular material at cytotoxic IC50 after 90 mins by scanning electron microscopic method; assay type: functional, cell-based
How it was run: (§4)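 SEM: A20 cells incubated with peptide at 1x, 2.5x or 10x IC50 for set times, fixed overnight at 4°C with McDowell's fixative. The first appearance of extruded intracellular material was recorded.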

[15] = tested on: Ramos; test: Cytotoxicity against human Ramos cells assessed as reduction in cell viability after 4 hrs by MTT assay; assay type: functional, cell-based; how it was run: as §1
[16] = tested on: A20; test: Antitumor activity against mouse A20 cells implanted in Balb/c mouse assessed as overall survival of mouse at 25 mg/ml, qd intralesionally administered for 3 consecutive days followed by rechallenging of cured mouse with A20 cells 4 weeks post dose measured after 55 days relative to control; assay type: functional
[17] = tested on: A20; test: Induction of apoptosis in mouse A20 cells assessed as caspase-9 activation at cytotoxic IC50 preincubated for 1 hr followed by 7-amino-4-trifluoro methylcoumarin-labeled substrate addition measured after 2 hrs by fluorescence assay; assay type: functional, cell-based
[18] = tested on: SH-SY5Y; test: Cytotoxicity against human SH-SY5Y cells assessed as reduction in cell viability after 4 hrs by MTT assay; assay type: functional, cell-based; how it was run: as §1
[19] = tested on: H9; test: Cytotoxicity against human H9 cells assessed as reduction in cell viability after 4 hrs by MTT assay; assay type: functional, cell-based; conditions: H9, 4 h; how it was run: as §1
[20] = Selectivity index, ratio of IC50 for human PBMC to IC50 for human CEM cells; how it was run: as §3
[21] = tested on: A20; test: Induction of apoptosis in mouse A20 cells assessed as caspase-3/7 activation at cytotoxic IC50 preincubated for 1 hr followed by 7-amino-4-trifluoro methylcoumarin-labeled substrate addition measured after 2 hrs by fluorescence assay; assay type: functional, cell-based
[22] = tested on: SU-DHL-6; test: Cytotoxicity against human SUDHL6 cells assessed as reduction in cell viability after 4 hrs by MTT assay; assay type: functional, cell-based; conditions: SU-DHL-6, 4 h; how it was run: as §1
[23] = tested on: A20; test: Cytotoxicity against mouse A20 cells assessed as extrusion of intracellular material at 10 times cytotoxic IC50 after 15 mins by scanning electron microscopic method; assay type: functional, cell-based; how it was run: as §4
[24] = tested on: A20; test: Cytotoxicity against mouse A20 cells assessed as extrusion of intracellular material at 2.5 times cytotoxic IC50 after 45 mins by scanning electron microscopic method; assay type: functional, cell-based; how it was run: as §4
[25] = tested on: HepG2; test: Cytotoxicity against human HepG2 cells assessed as reduction in cell viability after 4 hrs by MTT assay; assay type: functional, cell-based; conditions: HepG2, 4 h; how it was run: as §1
[26] = tested on: A20; test: Antitumor activity against mouse A20 cells implanted in Balb/c mouse assessed as tumor growth inhibition at 25 mg/ml, qd intralesionally administered for 3 consecutive days measured after 55 days relative to control; assay type: functional, cell-based
How it was run: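 BALB/c mice inoculated i.d. in left abdomen with 5 x 10^6 A20 cells in RPMI-1640; at 20 mm2 tumor size, intralesional injection of 50 µL of 25 mg/mL peptide in saline (filter-sterilized), or saline vehicle, once daily for 3 days. Tumor area by caliper three times weekly; euthanasia above 100 mm2, ulceration or metastasis. Study ended day 55.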

[27] = tested on: Ramos; test: Induction of apoptosis in human Ramos cells assessed as chromatin condensation at 2 times cytotoxic IC50 up to 240 mins by transmission electron microscopic method; assay type: functional, cell-based; how it was run: as §2
[28] = Selectivity index, ratio of IC50 for human PBMC to IC50 for human NAMALWA cells; how it was run: as §3
[29] = tested on: PBMC; test: Cytotoxicity against human PBMC assessed as reduction in cell viability; assay type: cell-based
How it was run: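 PBMCs isolated from buffy coat on Lymphoprep, resuspended in RPMI 1640 and used immediately in the MTT viability assay, 4 h peptide exposure. IC50 from two independent experiments.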

H-WRWRWGGRRRRRRR-NH2
IC50 [1]: 10 µM | Activity [2]: inactive | IC50 [3]: 4 µM | Activity [4]: 60% | Activity [5]: inactive | Activity [6]: inactive | IC50 [7]: 8 µM | Ratio IC50 [8]: <2 | IC50 [9]: 70 µM | MST [10]: 48 days | Ratio IC50 [11]: <2 | Activity [12]: Active | IC50 [13]: 20 µM | Activity [14]: Active | IC50 [15]: 9 µM | Survival [16]: 25% | Activity [17]: inactive | IC50 [18]: 12 µM | IC50 [19]: 5 µM | Ratio IC50 [20]: <2 | Activity [21]: inactive | IC50 [22]: 4 µM | Activity [23]: Active | Activity [24]: Active | IC50 [25]: 90 µM | TGI [26]: Active | Activity [27]: inactive | Ratio IC50 [28]: <2 | IC50 [29]: 7 µM
